Measurements from ChEMBL document CHEMBL1130118, “A novel radioiodination reagent for protein radiopharmaceuticals with L-lysine as a plasma-stable metabolizable linkage to liberate m-iodohippuric acid after lysosomal proteolysis” (J Med Chem, 1997).

What was measured:
Type in all cases: ADME, organism-based
Mus musculus [1] = experiment: The biodistribution time for compound radioactivity after concomitant administration of [[131 I ]L-HML-NGA and compound in mice. It is expressed as percent injected dose per kidney after 5 minutes; settings: in vivo
Outline: (§1)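 Six-week-old male ddY mice received an intravenous injection of a 1:1 mix of the 131I- and 125I-labelled galactosyl-neoglycoalbumin conjugates, each diluted to 90 µg/mL protein in 0.1 M PBS pH 6.0, at 9 µg radioiodinated NGA per mouse. Groups of five were killed at 5, 15 and 30 min, 1 and 3 h. Organs were excised, weighed and well-counted, giving %ID/organ (blood %ID/g) as mean (SD).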

Mus musculus [2] = experiment: The biodistribution time for compound radioactivity after concomitant administration of [[131 I ]L-HML-NGA and compound in mice. It is expressed as percent injected dose per kidney after 3 hours; settings: in vivo; outline: as §1
Mus musculus [3] = experiment: The biodistribution time for compound radioactivity after concomitant administration of [131 I ]L-HML-NGA and compound in mice. It is expressed as percent injected dose per intestine after 30 minutes; settings: in vivo, 0.5 h; outline: as §1
Mus musculus [4] = experiment: The biodistribution time for compound radioactivity after concomitant administration of [131 I ]L-HML-NGA and compound in mice. It is expressed as percent injected dose per gram of blood tissue after 1 hour; settings: in vivo; outline: as §1
Mus musculus [5] = experiment: The biodistribution time for compound radioactivity after concomitant administration of [131 I ]L-HML-NGA and compound in mice. It is expressed as percent injected dose per neck after 30 minutes; settings: in vivo, 0.5 h; outline: as §1
[6] = Cumulative radioactivity exerted by compound in the urine at 24 hour postinjection of [131 I ]L-HML-NGA and compound; settings: in vivo
Outline: (§2)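 Mice received one i.v. co-injection of the dual-isotope NGA mixture, 9 µg of each radioiodinated protein, and were housed in metabolic cages for 24 h. Cumulative urine and feces were collected and counted. Values are % injected dose, mean (SD) of five animals, with a Student's paired t-test between the two co-administered conjugates.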

Mus musculus [7] = experiment: The biodistribution time for compound radioactivity after concomitant administration of [131 I ]L-HML-NGA and compound in mice. It is expressed as percent injected dose per liver after 3 hours; settings: in vivo; outline: as §1
Mus musculus [8] = experiment: The biodistribution time for compound radioactivity after concomitant administration of [[131 I ]L-HML-NGA and compound in mice. It is expressed as percent injected dose per kidney after 30 minutes; settings: in vivo, 0.5 h; outline: as §1
Mus musculus [9] = experiment: The biodistribution time for compound radioactivity after concomitant administration of [131 I ]L-HML-NGA and compound in mice. It is expressed as percent injected dose per gram of blood tissue after 30 minutes; settings: in vivo, 0.5 h; outline: as §1
Mus musculus [10] = experiment: The biodistribution time for compound radioactivity after concomitant administration of [131 I ]L-HML-NGA and compound in mice. It is expressed as percent injected dose per intestine after 3 hours; settings: in vivo; outline: as §1
Mus musculus [11] = experiment: The biodistribution time for compound radioactivity after concomitant administration of [[131 I ]L-HML-NGA and compound in mice. It is expressed as percent injected dose per kidney after 15 minutes; settings: in vivo, 0.25 h; outline: as §1
Mus musculus [12] = experiment: The biodistribution time for compound radioactivity after concomitant administration of [131 I ]L-HML-NGA and compound in mice. It is expressed as percent injected dose per stomach after 3 hours; settings: in vivo; outline: as §1
Mus musculus [13] = experiment: The biodistribution time for compound radioactivity after concomitant administration of [131 I ]L-HML-NGA and compound in mice. It is expressed as percent injected dose per gram of blood tissue after 15 minutes; settings: in vivo, 0.25 h; outline: as §1
Mus musculus [14] = experiment: The biodistribution time for compound radioactivity after concomitant administration of [131 I ]L-HML-NGA and compound in mice. It is expressed as percent injected dose per liver after 5 minutes; settings: in vivo; outline: as §1
Mus musculus [15] = experiment: The biodistribution time for compound radioactivity after concomitant administration of [131 I ]L-HML-NGA and compound in mice. It is expressed as percent injected dose per stomach after 15 minutes; settings: in vivo, 0.25 h; outline: as §1
Mus musculus [16] = experiment: The biodistribution time for compound radioactivity after concomitant administration of [131 I ]L-HML-NGA and compound in mice. It is expressed as percent injected dose per neck after 15 minutes; settings: in vivo, 0.25 h; outline: as §1
Mus musculus [17] = experiment: The biodistribution time for compound radioactivity after concomitant administration of [131 I ]L-HML-NGA and compound in mice. It is expressed as percent injected dose per liver after 30 minutes; settings: in vivo, 0.5 h; outline: as §1
Mus musculus [18] = experiment: The biodistribution time for compound radioactivity after concomitant administration of [131 I ]L-HML-NGA and [compound in mice. It is expressed as percent injected dose per stomach after 1 hour; settings: in vivo; outline: as §1
Mus musculus [19] = experiment: The biodistribution time for compound radioactivity after concomitant administration of [131 I ]L-HML-NGA and compound in mice. It is expressed as percent injected dose per liver after 15 minutes; settings: in vivo, 0.25 h; outline: as §1
Mus musculus [20] = experiment: The biodistribution time for compound radioactivity after concomitant administration of [131 I ]L-HML-NGA and compound in mice. It is expressed as percent injected dose per intestine after 1 hour; settings: in vivo; outline: as §1
Mus musculus [21] = experiment: The biodistribution time for compound radioactivity after concomitant administration of [131 I ]L-HML-NGA and compound in mice. It is expressed as percent injected dose per liver after 1 hour; settings: in vivo; outline: as §1
Mus musculus [22] = experiment: The biodistribution time for compound radioactivity after concomitant administration of [131 I ]L-HML-NGA and compound in mice. It is expressed as percent injected dose per neck after 5 minutes; settings: in vivo; outline: as §1
Mus musculus [23] = experiment: The biodistribution time for compound radioactivity after concomitant administration of [131 I ]L-HML-NGA and compound in mice. It is expressed as percent injected dose per gram of blood tissue after 5 minutes; settings: in vivo; outline: as §1
[24] = Cumulative radioactivity exerted by compound in the feces at 24 hour postinjection of [131 I ]L-HML-NGA and compound.; settings: in vivo; outline: as §2
Mus musculus [25] = experiment: The biodistribution time for compound radioactivity after concomitant administration of [[131 I ]L-HML-NGA and compound in mice. It is expressed as percent injected dose per kidney after 1 hour; settings: in vivo; outline: as §1
Mus musculus [26] = experiment: The biodistribution time for compound radioactivity after concomitant administration of [131 I ]L-HML-NGA and compound in mice. It is expressed as percent injected dose per intestine after 15 minutes; settings: in vivo, 0.25 h; outline: as §1
Mus musculus [27] = experiment: The biodistribution time for compound radioactivity after concomitant administration of [131 I ]L-HML-NGA and compound in mice. It is expressed as percent injected dose per intestine after 5 minutes; settings: in vivo; outline: as §1
Mus musculus [28] = experiment: The biodistribution time for compound radioactivity after concomitant administration of [131 I ]L-HML-NGA and compound in mice. It is expressed as percent injected dose per stomach after 30 minutes; settings: in vivo, 0.5 h; outline: as §1
Mus musculus [29] = experiment: The biodistribution time for compound radioactivity after concomitant administration of [131 I ]L-HML-NGA and compound in mice. It is expressed as percent injected dose per neck after 1 hour; settings: in vivo; outline: as §1
Mus musculus [30] = experiment: The biodistribution time for compound radioactivity after concomitant administration of [131 I ]L-HML-NGA and compound in mice. It is expressed as percent injected dose per stomach after 5 minutes; settings: in vivo; outline: as §1
Mus musculus [31] = experiment: The biodistribution time for compound radioactivity after concomitant administration of [131 I ]L-HML-NGA and compound in mice. It is expressed as percent injected dose per gram of blood tissue after 3 hours; settings: in vivo; outline: as §1
Mus musculus [32] = experiment: The biodistribution time for compound radioactivity after concomitant administration of [131 I ]L-HML-NGA and compound in mice. It is expressed as percent injected dose per neck after 3 hours; settings: in vivo; outline: as §1
Homo sapiens [33] = species: Homo sapiens; experiment: The percent protein-bound radioactivity in NGAfractions following incubation of radioiodinated compound in human serum after 6 hours; settings: in vitro
Outline: (§3)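 Conjugates were diluted to 0.5 mg/mL in 0.1 M PBS pH 6.0, and 20 µL was added to 230 µL of freshly prepared human serum. Samples were incubated at 37 °C and taken at 1, 3, 6 or 24 h. Protein-bound fraction (Rf 0) was separated from small metabolites (Rf 0.6-0.9) by paper chromatography in methanol-water 4:1. Protein-bound radioactivity was divided by the initial radiochemical purity. Values are mean (SD).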

Homo sapiens [34] = species: Homo sapiens; experiment: The percent protein-bound radioactivity in NGAfractions following incubation of radioiodinated compound in human serum after 24 hours; outline: as §3
Homo sapiens [35] = species: Homo sapiens; experiment: The percent protein-bound radioactivity in NGAfractions following incubation of radioiodinated compound in human serum after 1 hour; outline: as §3
Homo sapiens [36] = species: Homo sapiens; experiment: The percent protein-bound radioactivity in NGAfractions following incubation of radioiodinated compound in human serum after 3 hours; outline: as §3
Mus musculus [37] = experiment: The biodistribution time for compound radioactivity after concomitant administration of [131 I ]L-HML-NGA and compound in mice. It is expressed as percent injected dose per neck. Values are mean(SD) of five animals for each experiment after 3 hours; settings: in vivo; outline: as §1

Row | Radioactivity (Mus musculus [1]) | Radioactivity (Mus musculus [2]) | Radioactivity (Mus musculus [3]) | Radioactivity (Mus musculus [4]) | Radioactivity (Mus musculus [5]) | Radioactivity [6] | Radioactivity (Mus musculus [7]) | Radioactivity (Mus musculus [8]) | Radioactivity (Mus musculus [9]) | Radioactivity (Mus musculus [10]) | Radioactivity (Mus musculus [11]) | Radioactivity (Mus musculus [12]) | Radioactivity (Mus musculus [13]) | Radioactivity (Mus musculus [14]) | Radioactivity (Mus musculus [15]) | Radioactivity (Mus musculus [16]) | Radioactivity (Mus musculus [17]) | Radioactivity (Mus musculus [18]) | Radioactivity (Mus musculus [19]) | Radioactivity (Mus musculus [20]) | Structure (SMILES) | other results
1 | 1.26% | 0.34% | 21.6% | 0.54% | 0.18% | 39.1% | 3.62% | 1.73% | 1.11% | 40.82% | 2.97% | 1.09% | 1.78% | 93.14% | 0.65% | 0.2% | 27.49% | 1.4% | 66.9% | 34.28% | N[C@@H](CS)C(=O)SC1CC(=O)N(CCCC[C@@H](NC(=O)CNC(=O)c2cccc([125I])c2)C(=O)O)C1=O (stereo partly drawn) | Radioactivity (Mus musculus [21]): 12.6%; Radioactivity (Mus musculus [22]): 0.15%; Radioactivity (Mus musculus [23]): 1.15%; Radioactivity [24]: 40.97%; Radioactivity (Mus musculus [25]): 0.72%; Radioactivity (Mus musculus [26]): 5.11%; Radioactivity (Mus musculus [27]): 1.14%; Radioactivity (Mus musculus [28]): 2%; Radioactivity (Mus musculus [29]): 0.11%; Radioactivity (Mus musculus [30]): 0.24%; Radioactivity (Mus musculus [31]): 0.34%; Radioactivity (Mus musculus [32]): 0.04%
2 | 0.33% | 0.22% | 4.79% | 0.73% | 0.19% | 78.26% | 3% | 4.64% | 1.7% | 4.96% | 4.38% | 0.35% | 2.76% | 93.67% | 0.5% | 0.25% | 18.1% | 0.42% | 55.86% | 5.17% | N=C(CCCSC1CC(=O)N(CCCC[C@H](NC(=O)CNC(=O)c2cccc([125I])c2)C(=O)O)C1=O)NC(=O)[C@@H](N)CCCCN (stereo partly drawn) | Radioactivity (Homo sapiens [33]): 99.5%; Radioactivity (Homo sapiens [34]): 97.85%; Radioactivity (Homo sapiens [35]): 99.88%; Radioactivity (Mus musculus [21]): 5.92%; Radioactivity (Homo sapiens [36]): 99.4%; Radioactivity (Mus musculus [22]): 0.11%; Radioactivity (Mus musculus [23]): 1.17%; Radioactivity [24]: 4.03%; Radioactivity (Mus musculus [25]): 1.04%; Radioactivity (Mus musculus [26]): 2.26%; Radioactivity (Mus musculus [27]): 0.43%; Radioactivity (Mus musculus [28]): 0.36%; Radioactivity (Mus musculus [29]): 0.07%; Radioactivity (Mus musculus [30]): 0.24%; Radioactivity (Mus musculus [31]): 0.41%; Radioactivity (Mus musculus [37]): 0.03%
